Test results published in PubChem BioAssay AID624402 (The Scripps Research Institute Molecular Screening Center, 2012).
The source made the active and inactive calls.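 Rule for the calls: active = binding altered by at least 10% in every panel; inactive = the rest.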

Tested on: aryl hydrocarbon receptor (Cavia porcellus)
Assay: stimulation of AhR transformation and DNA binding – biochemical, radiometric EMSA, guinea pig liver cytosol, counter-screen for AhR activator project, late-stage follow-up (AID 624402)
Conditions: AhR-DRE EMSA, active compounds read high
How it was run: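 System: guinea pig hepatic cytosol, AhR. Probe or stimulus: Poly dIdC and [32P]-DRE probe. Repeats: triplicates. Doses: 10 µM test compound. Medium: HEDG, pH 7.5. Schedule: 2.5 h compound exposure at room temperature, 15 min per later addition. Control set: 20 nM TCDD reference. Technique: radiometric EMSA, phosphorimaging.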

| Structure (SMILES) | inhibition (run 1, at 10 µM) | inhibition (run 2, at 10 µM) |
| --- | --- | --- |
| Cc1ccc(NC(=O)c2ccc(C(=O)Nc3ccc(C)cc3C)nc2)c(C)c1 | 13.3% | 9.3% (inactive) |
| Cc1ccc(-c2cc(-c3ccc(F)cc3)n[nH]2)c(O)c1 | 50.8% | 47.5% |
| COc1ccc(O)c(-c2cc(-c3cccs3)[nH]n2)c1 | 6.4% (inactive) | 5.5% (inactive) |
| CCOC(=O)c1c(C)nn(-c2cc(Cl)ccc2Cl)c1C | 8.4% (inactive) | 5.4% (inactive) |
| Cc1ccc(-c2cc(-c3cccc(F)c3)n[nH]2)c(O)c1 | 42.7% | 39.8% |
| Cc1csc(SCC(=O)Nc2ccccn2)n1 | 6.2% (inactive) | 6.7% (inactive) |
| Cc1cccc(C)c1NC(=O)c1ccc(C(=O)Nc2c(C)cccc2C)nc1 | 8.6% (inactive) | 9% (inactive) |
| Cc1ccc(-c2cc(-c3ccc(Cl)cc3)n[nH]2)c(O)c1 | 32.8% | 28.8% |
| Cc1ccc(O)c(-c2cc(-c3ccccc3Cl)[nH]n2)c1 | 58.4% | 51.9% |
| CCOc1ccccc1NC(=O)c1ccc(C(=O)Nc2ccccc2OCC)nc1 | 6.4% (inactive) | 4.4% (inactive) |
| Nc1nc(Cl)cc(Nc2ccc(Oc3ccccc3)cc2)n1 | 10.9% (inactive) | 8.5% (inactive) |
| COc1ccc(Nc2cc(Cl)nc(N)n2)cc1OC | 7.5% (inactive) | 5.6% (inactive) |
| COc1ccc(-c2cc(-c3ccc(C)cc3O)[nH]n2)cc1 | 4.8% (inactive) | 3.2% (inactive) |
| Cc1cc(Br)cc(C)c1Nc1ccnc(Nc2ccc(C#N)cc2)n1 | 5.8% (inactive) | 5.3% (inactive) |
| COc1ccc(Cl)cc1NC(=O)c1ccc(C(=O)Nc2cc(Cl)ccc2OC)nc1 | 9.7% (inactive) | 8.4% (inactive) |
| Cc1cc(Nc2ccc(F)cc2)nc(N)n1 | 9.6% (inactive) | 5.6% (inactive) |
| COc1ccc(Nc2cc(Cl)nc(N)n2)cc1 | 10% (inactive) | 7.1% (inactive) |
| O=C(CSc1nc2ccccc2s1)Nc1ccc(Cl)cn1 | 16.3% | 19.4% |
| Cc1ccnc(NC(=O)CSc2nc3ccccc3s2)c1 | 19.7% | 17.3% |
| O=C(CSc1nc2ccccc2s1)Nc1ccccn1 | 41.3% | 38.5% |
| CN(Cc1cc(-c2cccs2)n[nH]1)Cc1coc2ccccc2c1=O | 22.1% | 19% |
| COc1ccc(NC(=O)c2ccc(C(=O)Nc3ccc(OC)cc3OC)nc2)c(OC)c1 | 6.9% (inactive) | 11.8% (inactive) |
| O=C(CSc1nc(-c2ccc(F)cc2)cs1)Nc1ccccn1 | 9.5% (inactive) | 7.1% (inactive) |
| Nc1nc(Cl)cc(Nc2ccccc2F)n1 | 15.4% | 12.5% |
| Cc1cccc(NC(=O)c2cc(-c3ccc(C)cc3O)n[nH]2)c1 | 8.2% (inactive) | 4.3% (inactive) |
